Test results as given in ChEMBL document CHEMBL1124174, “Substituted benzamides. 1. Potential nondopaminergic antagonists of chemotherapy-induced nausea and emesis” (J Med Chem, 1988).
“And” between values parts separate entries of the source, which are not always exact repeats. Equal entries are not always repeated. One block for each compound: values may come before it.

How the values were obtained:
Canis familiaris [1] = test: In vivo antagonism of cisplatin-induced emesis in dog measured as percentage protection for twice the dose of 0.1 mg/kg in 2 dogs; assay type: functional, Canis lupus familiaris
In short: (§1)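 Nonfasted mature male or female beagles were dosed sc twice, 30 min before and 120 min after cisplatin (3 mg/kg iv; 3 mg/mL in warm 0.9% saline, used immediately). Emesis was observed up to 5 h; events within 2 min counted as one episode. Results were given as mean emetic episodes and % protection versus a dynamic control (historical and concurrent saline means pooled). t test versus saline.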

Canis familiaris [2] = test: In vivo antagonism of cisplatin-induced emesis in dog measured as percentage protection for twice the dose of 0.3 mg/kg in 2 dogs; assay type: functional, Canis lupus familiaris; in short: as §1
[3] = biological target: D(2) dopamine receptor (Canis lupus familiaris) (UniProt Q9GJU1); test: In vivo antagonism activity against dopamine D2 receptor was measured as emesis in dog when administered subcutaneously; assay type: functional, organism-based
D(2) dopamine receptor = D(2) dopamine receptor (Rattus norvegicus, UniProt P61169); test: In vitro antagonistic activity against Dopamine receptor D2 was evaluated for the inhibition of [3H]spiperone binding
In short: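 Rat striatal membranes were prepared by differential centrifugation in 50 mM Tris pH 7.4 at 4 °C. Membrane protein (10 mg) was incubated 15 min at 37 °C with 0.1 nM [3H]spiperone and varying competitor concentrations. Buffer: 50 mM Tris HCl pH 7.5, 0.1% ascorbic acid, pargyline, 120 mM NaCl, 5 mM KCl, 2 mM CaCl2, 1 mM MgCl2. (+)-Butaclamol defined nonspecific binding. Bound ligand was collected by filtration and scintillation counted. IC50 by log-logit regression.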

Canis familiaris [4] = test: In vivo protection against cisplatin-induced emesis in dog measured as emetic episodes for twice the dose of 0.1 mg/kg and in 3 […]; assay type: functional, Canis lupus familiaris
Canis familiaris [5] = test: In vivo protection against cisplatin-induced emesis in dog measured as emetic episodes for twice the dose of 0.3 mg/kg and in 5 […]; assay type: functional, Canis lupus familiaris
Canis familiaris [6] = test: In vivo protection against cisplatin-induced emesis in dog measured as emetic episodes for twice the dose of 0.9 mg/kg and in 3 […]; assay type: functional, Canis lupus familiaris
Canis familiaris [7] = test: In vivo antagonism of cisplatin-induced emesis in dog measured as emetic episodes, twice the dose of 0.1 mg/kg in 2 dogs; assay type: functional, Canis lupus familiaris; in short: as §1
Canis familiaris [8] = test: In vivo antagonism of cisplatin-induced emesis in dog measured as emetic episodes, twice the dose of 0.3 mg/kg in 2 dogs; assay type: functional, Canis lupus familiaris; in short: as §1
Canis familiaris [9] = test: In vivo antagonism of cisplatin-induced emesis in dog measured as emetic episodes, twice the dose of 1 mg/kg in 2 dogs; assay type: functional, Canis lupus familiaris; in short: as §1
Canis familiaris [10] = test: In vivo antagonism of cisplatin-induced emesis in dog measured as percentage protection for twice the dose of 1 mg/kg in 2 dogs; assay type: functional, Canis lupus familiaris; in short: as §1
Canis familiaris [11] = test: In vivo protection against cisplatin-induced emesis in dog measured as percentage protection for twice the dose of 0.1 mg/kg and in 3 […]; assay type: functional, Canis lupus familiaris
Mustela putorius furo [12] = test: In vivo protection against cisplatin-induced emesis in ferret measured as emetic episodes for twice the dose of 0.3 mg/kg and in 6 ferrets; assay type: functional
In short: (§2)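 Nonfasted castrated male Fitch ferrets (1–1.5 kg) carried jugular vein catheters implanted at least 48 h earlier under general anesthesia. Test compound or saline was given iv twice, 5 min before and 90 min after cisplatin (12 mg/kg iv; 12 mg/mL in warm saline). Emesis was watched for 4 h, with events within 1 min counted as one episode. % protection is relative to a pooled historical-plus-concurrent control, with t test versus saline.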

Mustela putorius furo [13] = test: In vivo protection against cisplatin-induced emesis in ferret measured as emetic episodes for twice the dose of 2.7 mg/kg and in 3 ferrets; assay type: functional; in short: as §2
Mustela putorius furo [14] = test: In vivo protection against cisplatin-induced emesis in ferret measured as p emetic episodes for twice the dose of 0.9 mg/kg and in 6 ferrets; assay type: functional; in short: as §2
Mustela putorius furo [15] = test: Cisplatin-induced emesis in ferret measured as stereotypy […] when administered iv […] twice daily; assay type: functional
Mustela putorius furo [16] = test: In vivo protection against cisplatin-induced emesis in ferret measured as percentage protection for twice the dose of 0.1 mg/kg and in 3 ferrets; assay type: functional; in short: as §2
Mustela putorius furo [17] = test: In vivo protection against cisplatin-induced emesis in ferret measured as percentage protection for twice the dose of 0.3 mg/kg and in 6 ferrets; assay type: functional; in short: as §2
Mustela putorius furo [18] = test: In vivo protection against cisplatin-induced emesis in ferret measured as percentage protection for twice the dose of 0.9 mg/kg and in 6 ferrets; assay type: functional; in short: as §2
Mustela putorius furo [19] = test: In vivo antagonism of cisplatin-induced emesis in ferret measured as emetic episodes, twice the dose of 3 mg/kg and in 3 ferrets; assay type: functional
In short: (§3)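 Nonfasted castrated male Fitch ferrets (1–1.5 kg) had jugular catheters implanted ≥48 h earlier under anesthesia. Compounds or saline were given iv twice, 5 min before and 90 min after cisplatin (12 mg/kg iv; 12 mg/mL in warm 0.9% saline). Emesis was observed up to 4 h; events within 1 min counted as one episode. Results were given as mean emetic episodes and % protection versus a pooled historical/concurrent control. t test versus saline.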

Mustela putorius furo [20] = test: In vivo antagonism of cisplatin-induced emesis in ferret measured as emetic episodes, twice the dose of 0.1 mg/kg and in 3 ferrets; assay type: functional; in short: as §3
Mustela putorius furo [21] = test: In vivo antagonism of cisplatin-induced emesis in ferret measured as emetic episodes, twice the dose of 0.3 mg/kg and in 3 ferrets; assay type: functional; in short: as §3
Mustela putorius furo [22] = test: In vivo protection against cisplatin-induced emesis in ferret measured as percentage protection for twice the dose of 2.7 mg/kg and in 0.1 ferrets; assay type: functional; settings: in the assay text read “in 3 ferrets” for “in 0.1 ferrets”; in short: as §2
Mustela putorius furo [23] = test: In vivo antagonism of cisplatin-induced emesis in ferret measured as percentage protection for twice the dose of 3 mg/kg and […]; assay type: functional; in short: as §3
Mustela putorius furo [24] = test: In vivo protection against cisplatin-induced emesis in ferret measured as emetic episodes for twice the dose of 0.1 mg/kg and in 3 ferrets; assay type: functional; in short: as §2
[25] = biological target: D(2) dopamine receptor (Rattus norvegicus) (UniProt P61169); test: In vivo antagonism activity against D2 receptor was measured as stereotypy in rat when administered subcutaneously; assay type: functional, organism-based
In short: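 Male Long Evans rats (275 g) were dosed sc in dilute aqueous HCl (pH 4.5-5.5) 30 min before apomorphine (1 mg/kg sc).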

[26] = biological target: D(2) dopamine receptor (Rattus norvegicus) (UniProt P61169); test: In vivo antagonistic activity against dopamine D2 receptor was measured as catalepsy in rat when administered subcutaneously; assay type: functional, organism-based
In short: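 Male Long Evans rats (275 g) received graded sc doses in dilute aqueous HCl (pH 4.5-5.5). They were observed 180 min for catalepsy, scored when the animal stayed stationary ≥15 s on a four-cork template.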

Canis familiaris [27] = test: cisplatin-induced emesis in dog was measured for when administered twice daily; settings: Canis lupus familiaris
Mustela putorius furo [28] = test: In vivo antagonism of cisplatin-induced emesis in ferret measured as percentage protection for twice the dose of 3 mg/kg
Canis familiaris [29] = test: In vivo protection against cisplatin-induced emesis in dog measured as percentage protection twice the dose of 0.1 mg/kg and in 3 dogs
Canis familiaris [30] = test: In viov antagonism of cisplatin-induced emesis in dog measured as percentage protection for twice the dose of 1 mg/kg in 2 dogs; assay type: functional, Canis lupus familiaris; in short: as §1
Mustela putorius furo [31] = test: In vivo antagonism of cisplatin-induced emesis in ferret measured as percentage protection for twice the dose of 0.3 mg/kg and in 3 ferrets; assay type: functional; settings: 0.3 mg/kg; in short: as §3
Mustela putorius furo [32] = test: In vivo antagonism of cisplatin-induced emesis in ferret measured as emetic episodes, twice the dose of 1 mg/kg and in 3 ferrets; assay type: functional; settings: 1 mg/kg; in short: as §3
Mustela putorius furo [33] = test: In vivo antagonism of cisplatin-induced emesis in ferret measured as percentage protection for twice the dose of 1 mg/kg and in 3 ferrets; assay type: functional; settings: 1 mg/kg; in short: as §3
Mustela putorius furo [34] = test: In vivo antagonism of cisplatin-induced emesis in ferret measured as percentage protection for twice the dose of 3 mg/kg and in 3 ferrets; assay type: functional; settings: 3 mg/kg; in short: as §3
Mustela putorius furo [35] = test: in vivo antagonism of cisplatin-induced emesis in ferret measured as emetic episodes, twice the dose of 0.3 mg/kg and in 3 ferrets; assay type: functional; in short: as §2

D(2) dopamine receptor, sequence (P61169 whole entry): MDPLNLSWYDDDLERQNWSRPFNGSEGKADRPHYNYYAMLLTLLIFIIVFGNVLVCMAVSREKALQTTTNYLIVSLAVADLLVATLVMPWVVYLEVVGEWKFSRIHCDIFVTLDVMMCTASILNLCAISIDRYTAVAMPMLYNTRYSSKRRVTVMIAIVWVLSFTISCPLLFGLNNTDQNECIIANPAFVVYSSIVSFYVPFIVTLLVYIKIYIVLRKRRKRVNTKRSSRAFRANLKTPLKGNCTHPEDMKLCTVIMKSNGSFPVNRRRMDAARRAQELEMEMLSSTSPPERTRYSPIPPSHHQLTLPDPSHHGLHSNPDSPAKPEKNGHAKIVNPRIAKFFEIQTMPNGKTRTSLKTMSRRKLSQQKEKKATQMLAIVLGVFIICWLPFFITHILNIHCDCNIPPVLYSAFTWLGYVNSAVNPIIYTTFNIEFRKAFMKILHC
D(2) dopamine receptor (Rattus norvegicus), sequence (P61169 whole entry): as above
D(2) dopamine receptor (Canis lupus familiaris), sequence (Q9GJU1 whole entry): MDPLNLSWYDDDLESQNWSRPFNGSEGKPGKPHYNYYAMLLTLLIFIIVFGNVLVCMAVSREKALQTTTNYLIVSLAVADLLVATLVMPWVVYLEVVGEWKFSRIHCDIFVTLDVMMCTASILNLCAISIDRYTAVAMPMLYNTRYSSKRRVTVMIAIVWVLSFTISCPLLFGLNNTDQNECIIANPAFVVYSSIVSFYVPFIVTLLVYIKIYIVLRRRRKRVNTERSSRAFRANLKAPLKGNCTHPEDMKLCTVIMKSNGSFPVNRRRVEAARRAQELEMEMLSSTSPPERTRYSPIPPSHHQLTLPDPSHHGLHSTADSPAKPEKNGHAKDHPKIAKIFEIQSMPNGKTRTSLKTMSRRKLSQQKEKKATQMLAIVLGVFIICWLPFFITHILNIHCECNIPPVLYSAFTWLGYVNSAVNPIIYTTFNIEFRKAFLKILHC

IC50 (D(2) dopamine receptor): > 1000 nM
ED50 [25]: > 40 mg/kg
Structure (SMILES): CCN(CC)CCNC(=O)c1cc(Cl)c(N)cc1OC(C)C(C)=O (configuration not stated) [BATANOPRIDE]
Protection (Canis familiaris [1]): 60%
Protection (Canis familiaris [2]): 87%
ED50 [3]: > 3 mg/kg
Emetic episodes (Canis familiaris [4]): 5
Emetic episodes (Canis familiaris [5]): 1.6
Emetic episodes (Canis familiaris [6]): 0
Emetic episodes (Canis familiaris [7]): 0.5
Emetic episodes (Canis familiaris [8]): 1.5
Emetic episodes (Canis familiaris [9]): 0.5
Protection (Canis familiaris [10]): 96%
Protection (Canis familiaris [11]): 86% and 100%
Emetic episodes (Mustela putorius furo [12]): 2.5
Emetic episodes (Mustela putorius furo [13]): 0.3
Emetic episodes (Mustela putorius furo [14]): 0.5
ED50 (Mustela putorius furo [15]): 0.14 mg/kg
Protection (Mustela putorius furo [16]): 53%
Protection (Mustela putorius furo [17]): 64%
Protection (Mustela putorius furo [18]): 93%
Emetic episodes (Mustela putorius furo [19]): 0.3
Emetic episodes (Mustela putorius furo [20]): 3.3
Emetic episodes (Mustela putorius furo [21]): 1
Protection (Mustela putorius furo [22]): 96%
Protection (Mustela putorius furo [23]): 96% and 54%
Emetic episodes (Mustela putorius furo [24]): 3.3
ED50 [26]: > 40 mg/kg
ED50 (Canis familiaris [27]): 0.05 mg/kg
Protection (Mustela putorius furo [28]): 90%
Protection (Canis familiaris [29]): 58%

IC50 (D(2) dopamine receptor): > 1000 nM
Structure (SMILES): CCN(CC)CCNC(=O)c1cc(Cl)c(N)cc1OC(C)C(C)O (stereo in doubt; 8g)
Protection (Canis familiaris [30]): 100%
Protection (Canis familiaris [1]): 62%
Protection (Canis familiaris [2]; 0.3 mg/kg): 100%
Emetic episodes (Canis familiaris [7]): 4
Emetic episodes (Canis familiaris [8]; 0.3 mg/kg): 0
Emetic episodes (Canis familiaris [9]): 0
Protection (Mustela putorius furo [31]): 49%
Emetic episodes (Mustela putorius furo [19]; 3 mg/kg): 1
Emetic episodes (Mustela putorius furo [21]; 0.3 mg/kg): 0.7
Emetic episodes (Mustela putorius furo [32]): 1.3
Protection (Mustela putorius furo [33]): 82%
Protection (Mustela putorius furo [34]): 86%

IC50 (D(2) dopamine receptor): > 1000 nM
Structure (SMILES): CCN(CC)CCNC(=O)c1cc(Cl)c(N)cc1OC[C@@H](C)O (stereo in doubt; 8e)
Protection (Canis familiaris [2]; 0.3 mg/kg): 45%
Emetic episodes (Canis familiaris [8]; 0.3 mg/kg): 6.5
Emetic episodes (Canis familiaris [9]; 1 mg/kg): 1
Protection (Canis familiaris [10]; 1 mg/kg): 92%
Emetic episodes (Mustela putorius furo [35]): 6
Protection (Mustela putorius furo [21]; in the assay text read “in 2 ferrets” for “in 3 ferrets”): 18%
Emetic episodes (Mustela putorius furo [32]): 2
Protection (Mustela putorius furo [33]): 73%
